The source made the active and inactive calls. The calls are words filed in the database; no cut-off is given here.

Data set [1] deals with T1, Heat shock protein HSP 90-alpha (Homo sapiens, UniProt P07900). The data set is described as follows: Inhibition of FITC-geldanamycin binding to human His-tagged HSP90alpha N-terminal domain (1 to 236 residues) expressed in Escherichia coli BL21star (DE3) at 100 uM after 4 hrs by FP assay relative to control. In outline: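 Hsp90αN (15 nM final) with GM-FITC (6 nM final) and compound in HEPES/KCl/MgCl2 buffer pH 7.4 with NP40, DTT, BGG; 4 h at 4 °C in dark; FP at ex 485/em 535 nm; inhibition computed against GM-FITC-only and protein-plus-probe controls; n = 3.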

Data set [2] has as its target T2, Endoplasmin (Homo sapiens, UniProt P14625). Kind of data set: Inhibition of GRP94 in human PANC1 cells assessed as down-regulation of integrin alpha2 levels after 36 hrs by Western blot analysis. It is filed as cell-based. The gist of the method: (§1)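 Panc-1 cells treated 36 h at indicated concentrations; cell surface protein extracted with a membrane-fractionation kit; Western blot for integrin α2 and αL with β-actin loading control, infrared fluorescent secondary detection.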

In data set [3] the target is T2, Endoplasmin. The data set is described as follows: Inhibition of GRP94 in human PANC1 cells assessed as down-regulation of integrin alphaL levels after 36 hrs by Western blot analysis. It is filed as cell-based. The gist of the method:
as §1

The target in data set [4] is T1, Heat shock protein HSP 90-alpha. Kind of data set: Inhibition of HSP90alpha in human PANC1 cells assessed as up-regulation of Hsp70 at 1 to 5 uM after 36 hrs by Western blot analysis. The data set is classed as cell-based. The gist of the method:
(§2)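 Panc-1 cells treated 36 h; total protein lysate with protease/phosphatase inhibitors; equal protein by BCA on SDS-PAGE, PVDF, Western blot for Hsp70 and Akt, β-actin loading control; AT13387 reference.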

Data set [5] shares this target. The data set is described as follows: Inhibition of HSP90alpha in human PANC1 cells assessed as akt degradation at 1 to 5 uM after 36 hrs by Western blot analysis. It is filed as cell-based. In outline: as §2
(In general: A western blot detects proteins with antibodies after separation by electrophoresis.)

The subject of data set [6] is Mus musculus. Kind of data set: Anti-inflammatory activity in C57BL/6 mouse model of DSS-induced ulcerative colitis assessed reduction in body weight loss at 10 to 30 mg/kg, ip qd co-administrated with DSS measured until day 7 post dose. It is filed as functional, organism-based. In outline: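 Male C57BL/6 mice (20−22 g), n = 8 per group, 3% DSS in drinking water for 7 days with ip qd dosing at 10 or 30 mg/kg; vehicle for normal and disease controls. Body weight, stool consistency and rectal bleeding recorded daily; DAI scored from weight loss, stool consistency and stool blood.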

The subject of data set [7] is Mus musculus. The data set is described as follows: Anti-inflammatory activity in C57BL/6 mouse model of DSS-induced ulcerative colitis assessed mortality at 30 mg/kg, ip qd co-administrated with DSS measured on day 7 post dose. It is filed as functional, organism-based. The gist of the method: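 Male C57BL/6 mice (20−22 g), randomized, n = 8 per group; 3% DSS (36−50 KD) in drinking water for 7 days, with compound given ip once daily alongside; normal and disease controls received vehicle. Deaths counted at day 7.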

Data set [8] deals with Mus musculus. The data set is described as follows: Anti-inflammatory activity in C57BL/6 mouse model of DSS-induced ulcerative colitis assessed reduction in colon shortening at 10 to 30 mg/kg, ip qd co-administrated with DSS measured on day 7 post dose. It is filed as functional, organism-based. In outline: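 Male C57BL/6 mice (20−22 g), n = 8 per group, 3% DSS in drinking water 7 days plus ip qd dosing at 10 or 30 mg/kg; vehicle controls. Sacrificed at day 7, colons collected; colon length measured and H&E-stained colon sections examined.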

Data set [9] relates to Mus musculus. The data set is described as follows: Anti-inflammatory activity in ip dosed C57BL/6 mouse model of DSS-induced ulcerative colitis assessed reduction in TNFalpha levels in colonic tissues co-administrated once daily with DSS measured on day 7 post dose by ELISA. The data set is classed as functional, organism-based. In outline:
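DSS colitis in male C57BL/6 mice (3% DSS in water, 7 days, ip qd co-dosing, vehicle controls). Serum and colons taken at sacrifice on day 7; colon homogenate supernatants and serum assayed for mouse TNFα and IL-6 by ELISA kits; n = 5 samples per group.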

In data set [10] the test system is Mus musculus. Kind of data set: Anti-inflammatory activity in C57BL/6 mouse model of DSS-induced ulcerative colitis assessed reduction in TLR2 expression in colonic tissues at 10 to 30 mg/kg, ip qd co-administrated with DSS measured on day 7 post dose. The data set is classed as functional, organism-based. The gist of the method: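 DSS colitis in male C57BL/6 mice (3% DSS, 7 days, ip qd 10 or 30 mg/kg, vehicle controls); colons flash-frozen at day 7, homogenized in lysis buffer with protease/phosphatase inhibitors. Equal protein by BCA run on SDS-PAGE, PVDF, 1% BSA block, primary antibodies 37 °C 1 h then 4 °C overnight, DyLight 800 secondary, infrared scan; β-actin loading control.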

Data set [11] deals with Mus musculus. Kind of data set: Subacute toxicity in C57BL/6 mouse assessed as body weight loss at 30 to 90 mg/kg, ip qd for 2 weeks measured every other day. The data set is classed as organism-based. The following applies: in vivo, 336 h.
Data set [12] has as its system Mus musculus. The data set is described as follows: Subacute toxicity in C57BL/6 mouse assessed as behavioral abnormalities at 30 to 90 mg/kg, ip qd for 2 weeks. It is filed as organism-based. The following applies: in vivo, 336 h.
Data set [13] concerns Mus musculus. The data set is described as follows: Subacute toxicity in C57BL/6 mouse assessed as effect on lung at 30 to 90 mg/kg, ip qd for 2 weeks by hematoxylin and eosin staining analysis. It is filed as organism-based. The following applies: in vivo, 336 h.
The species entered for data set [14] is Canis lupus familiaris. The data set is described as follows: Binding affinity to dog GST-tagged GRP94 N41 deletion mutant (69 to 337 residues) expressed in Escherichia coli BL21star (DE3) at 40 uM by NMR based CPMG assay.
For data set [15], the species on record is Canis lupus familiaris. The data set is described as follows: Binding affinity to dog His-tagged biotinylated GRP94 N41 deletion mutant (69 to 337 residues) expressed in Escherichia coli BL21star (DE3) assessed as dissociation constant by biolayer interferometry. In outline:
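His-tagged Grp94N biotinylated at one molar ratio in PBS pH 7.4, dialysed overnight, loaded at 400 nM on streptavidin biosensors after 10 min prewetting in PBS, 0.05% BSA, 0.01% Tween-20. Four compound concentrations in this buffer tested; binding recorded at 30 °C by biolayer interferometry.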
Background: In BLI a coated tip is dipped into the sample, and binding shifts an interference pattern.

T2 sequence (P14625 whole entry): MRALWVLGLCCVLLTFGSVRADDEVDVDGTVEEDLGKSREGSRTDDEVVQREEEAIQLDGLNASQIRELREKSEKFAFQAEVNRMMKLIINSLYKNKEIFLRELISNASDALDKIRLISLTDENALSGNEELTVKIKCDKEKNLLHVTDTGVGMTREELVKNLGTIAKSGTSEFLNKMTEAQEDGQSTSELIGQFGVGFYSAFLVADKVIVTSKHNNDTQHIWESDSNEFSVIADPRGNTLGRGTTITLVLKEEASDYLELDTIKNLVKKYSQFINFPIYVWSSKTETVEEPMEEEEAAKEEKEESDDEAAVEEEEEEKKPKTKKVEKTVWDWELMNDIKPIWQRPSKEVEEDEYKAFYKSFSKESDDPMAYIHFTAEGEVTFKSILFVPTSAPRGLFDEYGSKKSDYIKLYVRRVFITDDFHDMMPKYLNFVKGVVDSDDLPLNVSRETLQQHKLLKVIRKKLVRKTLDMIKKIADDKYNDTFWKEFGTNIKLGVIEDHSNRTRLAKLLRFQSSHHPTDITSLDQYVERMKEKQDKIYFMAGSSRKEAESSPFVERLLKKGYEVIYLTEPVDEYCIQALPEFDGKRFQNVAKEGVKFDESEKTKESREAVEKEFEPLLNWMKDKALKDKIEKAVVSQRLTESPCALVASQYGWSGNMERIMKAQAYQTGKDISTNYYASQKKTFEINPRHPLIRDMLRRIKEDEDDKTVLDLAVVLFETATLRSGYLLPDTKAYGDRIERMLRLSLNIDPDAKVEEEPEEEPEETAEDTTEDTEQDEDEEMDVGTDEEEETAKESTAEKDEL

Consider `CC(C)c1ccc(-c2ccc(N[C@H]3CC[C@H](O)CC3)c(C(N)=O)c2)cc1`, for which the “inhibition (INH)” value in data set [1], in data set [4] and in data set [5] was “Not Active” in each case. For the same compound, the inhibition entry in data set [2] and in data set [3] was “Dose-dependent effect” each time. The outcome in data set [6], in [7], in data set [10] and in data set [14] was Active. In [8], the outcome was inactive. Also, the Activity entry in [9] is “Dose-dependent effect”; in [11] it was “Non-Toxic”; in [12] it was “Non-Toxic”; in [13], “Non-Toxic”. For the same compound, the K in data set [15] was 1.25 ×10⁻² /s.

The record behind these values is ChEMBL document CHEMBL4152387, “Discovery of a Potent Grp94 Selective Inhibitor with Anti-Inflammatory Efficacy in a Mouse Model of Ulcerative Colitis” (J Med Chem, 2018).
